From ChEMBL document CHEMBL1123198, “Stereoselective syntheses of the trans-decahydroquinoline-5-carboxylic acid epimers. Diastereomeric zwitterionic probes of gamma-aminobutyric acid related biological properties in vitro and in vivo” (1986) come the findings set out here.

In assay [1] the target is T1, GABA-A receptor; anion channel (Rattus norvegicus) (UniProt O09028+P15431+P18506+P18508+P19969+P20236+P23574+P23576+P28471+P28473+P30191+P62813+P63079+P63138+Q91ZM7+Q9ES14). The following applies: Brain, Brain membranes.
Assay [2] has as its target GABA B receptor (Rattus norvegicus) (UniProt Q9Z0U4+O88871). Kind of assay: Displacement of [3H]-GABA from Gamma-aminobutyric acid type B receptor in rat brain membranes. Format: cell membranes. Set-up: concentration or dose not given beside the values. A digest of the protocol: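 GABA-B binding: rat brain membranes were incubated with [3H]GABA plus 40 µM isoguvacine to block GABA-A sites. Nonspecific binding was defined with 100 µM baclofen. Values are means of three experiments, each in duplicate; standard errors were below 20%.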
(In general: In a radioligand displacement assay an active substance lowers the binding of a labelled ligand.)

Assay [3] concerns the target T1, GABA-A receptor; anion channel (Rattus norvegicus). Briefly: Displacement of [3H]-GABA from Gamma-aminobutyric acid A receptor in rat brain membranes. Format: cell membranes. Set-up: concentration or dose not given beside the values. A digest of the protocol: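 GABA-A binding used [3H]GABA as ligand, with nonspecific binding taken in 1 mM unlabelled GABA. Values are means of three experiments, each in duplicate; standard error of the means was below 10%.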

For assay [4], the species on record is Rattus norvegicus. Kind of assay: Cyclic AMP accumulation in Rat brain cerebral cortical slices by the compound, activity expressed as % conversion. Format: functional. The method in brief:
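Rat cerebral cortical slices were used for cAMP accumulation. cAMP was isolated by double-column chromatography. Values are means of two experiments, each run in duplicate.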

Assay [5] deals with T1, GABA-A receptor; anion channel (Rattus norvegicus). Briefly: Displacement of [35S]TBPS from GABA-A receptor of rat brain membranes. Format: cell membranes. Set-up: concentration or dose not given beside the values. The following applies: Membrane. The method in brief:
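[35S]TBPS binding assay with nonspecific binding defined by 10 µM unlabelled TBPS. Values are means of two experiments, each in duplicate.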

For assay [6], the target named is GABA transporter (Rattus norvegicus) (UniProt P31647+P23978+P31646+P48056). Kind of assay: Inhibition of [3H]GABA uptake from rat brain membranes. Format: functional, cell membranes. The following applies: Membrane, concentration not given here. The method in brief:
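High-affinity [3H]GABA uptake was measured into rat brain synaptosomes. Values are means of two experiments.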

Assay [7] deals with T1, GABA-A receptor; anion channel (Rattus norvegicus). Briefly: Displacement of GABA activated [3H]diazepam binding in rat brain membranes. It is filed as cell membranes. The method in brief: (§1)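 [3H]Diazepam binding, alone and GABA-activated, was measured in brain membranes. Nonspecific binding was taken with 1 µM unlabelled diazepam. Values are means of two experiments, each in duplicate.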

Assay [8] shares this target. Kind of assay: Displacement of [3H]diazepam binding in rat brain membranes. Set-up: unit not given here. It is filed as cell membranes. A digest of the protocol: as §1
The subject of assay [9] is Mus musculus. Briefly: Convulsant effect on ICV administration in mice at 100 ug. Format: functional. The method in brief:
(§2)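 Mice under halothane anaesthesia got a 4 µL injection into the left ventricle at 25, 50 or 100 µg, with saline controls. Mice sat in a 1-L beaker and were watched for seizures from 2 min after injection, and for behaviour over 40 min. A seizure counted when tonic-clonic convulsions occurred and the mouse fell on its flank. Read-out: mice convulsing/mice tested, and seizure duration in min (mean ± SEM).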

For assay [10], the system named is Mus musculus. Kind of assay: Convulsant effect on ICV administration in mice at 25microg, 0/5 mice affected. It is filed as functional. The method in brief:
as §2

In assay [11] the test system is Mus musculus. Kind of assay: Convulsant effect on ICV administration in mice at 50 ug. It is filed as functional. The method in brief: as §2
Assay [12] relates to Mus musculus. Kind of assay: Reversal of convulsant effect by Diazepam pretreatment (2 mg/kg) at 100 ug ICV dose, 5/5 mice affected. Format: functional.
Assay [13] relates to Mus musculus. Briefly: Convulsant effect on ICV administration in mice at 100microg, 5/5 mice affected. Format: functional. The method in brief: as §2
The species named for assay [14] is Mus musculus. Kind of assay: Reversal of convulsant effect by Diazepam pretreatment at 100 ug ICV dose, 5/5 mice affected. Format: functional.
Assay [15] has as its system Mus musculus. Briefly: Reversal of convulsant effect by Diazepam pretreatment (10 mg/kg) at 100 ug ICV dose, 0/5 mice affected. Format: functional.
In assay [16] the test system is Mus musculus. Kind of assay: Reversal of convulsant effect by Diazepam pretreatment (5 mg/kg) at 100 ug ICV dose, 4/4 mice affected. It is filed as functional.
Assay [17] relates to Mus musculus. Briefly: Convulsant effect on ICV administration in mice at 50microg, 5/5 mice affected. It is filed as functional. The method in brief: as §2
Assay [18] deals with T1, GABA-A receptor; anion channel (Rattus norvegicus). The following applies: Brain, Brain membranes. The source holds these as a separate data set.
For assay [19] the target is unchanged. Kind of assay: Displacement of [3H]diazepam binding to rat brain membranes at 100 uM concentration. It is filed as cell membranes. The following applies: Membrane. The method in brief: as §1
Assay [20] has the same target. Briefly: Displacement of GABA activated [3H]diazepam binding in rat brain membranes at 100 uM. It is filed as cell membranes. A digest of the protocol: as §1
Assay [21] concerns Mus musculus. Kind of assay: Reversal of convulsant effect by Diazepam pretreatment (5 mg/kg) at 100 ug ICV dose, 5/5 mice affected. Format: functional.
In assay [22] the test system is Mus musculus. Briefly: Reversal of convulsant effect by Diazepam pretreatment (10 mg/kg) at 100 ug ICV dose, 0/6 mice affected. Format: functional.
The test system of assay [23] is Mus musculus. Kind of assay: Reversal of convulsant effect by Diazepam pretreatment (2 mg/kg) at 100 ug ICV dose, 4/4 mice affected. Format: functional.
Assay [24] relates to Mus musculus. Briefly: Convulsant effect on ICV administration in mice at 50microg, 1/6 mice affected. Format: functional. A digest of the protocol:
as §2

A value given as a limit tells only on which side of the number the result lay.

Usually inhibition stands for the share of the control response that was lost under treatment.

Chain of GABA transporter (Rattus norvegicus) (P31646 whole entry, looked up): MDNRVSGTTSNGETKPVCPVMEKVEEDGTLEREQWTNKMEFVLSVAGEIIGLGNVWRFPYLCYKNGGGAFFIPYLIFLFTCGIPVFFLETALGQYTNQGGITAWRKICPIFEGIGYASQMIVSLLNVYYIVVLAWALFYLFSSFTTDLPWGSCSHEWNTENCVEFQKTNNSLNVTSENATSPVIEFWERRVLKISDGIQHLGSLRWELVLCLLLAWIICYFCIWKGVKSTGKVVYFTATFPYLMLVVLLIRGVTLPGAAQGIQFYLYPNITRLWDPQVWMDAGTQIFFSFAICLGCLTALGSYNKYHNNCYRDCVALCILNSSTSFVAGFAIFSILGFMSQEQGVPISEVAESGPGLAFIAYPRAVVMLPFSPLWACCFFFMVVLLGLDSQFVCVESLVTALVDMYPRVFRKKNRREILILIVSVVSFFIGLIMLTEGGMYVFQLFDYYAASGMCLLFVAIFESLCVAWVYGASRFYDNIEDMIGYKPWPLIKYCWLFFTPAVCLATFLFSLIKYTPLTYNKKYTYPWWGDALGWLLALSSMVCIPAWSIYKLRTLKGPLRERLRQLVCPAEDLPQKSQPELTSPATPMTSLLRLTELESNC
Chain of GABA transporter (Rattus norvegicus) (P31647 whole entry, looked up): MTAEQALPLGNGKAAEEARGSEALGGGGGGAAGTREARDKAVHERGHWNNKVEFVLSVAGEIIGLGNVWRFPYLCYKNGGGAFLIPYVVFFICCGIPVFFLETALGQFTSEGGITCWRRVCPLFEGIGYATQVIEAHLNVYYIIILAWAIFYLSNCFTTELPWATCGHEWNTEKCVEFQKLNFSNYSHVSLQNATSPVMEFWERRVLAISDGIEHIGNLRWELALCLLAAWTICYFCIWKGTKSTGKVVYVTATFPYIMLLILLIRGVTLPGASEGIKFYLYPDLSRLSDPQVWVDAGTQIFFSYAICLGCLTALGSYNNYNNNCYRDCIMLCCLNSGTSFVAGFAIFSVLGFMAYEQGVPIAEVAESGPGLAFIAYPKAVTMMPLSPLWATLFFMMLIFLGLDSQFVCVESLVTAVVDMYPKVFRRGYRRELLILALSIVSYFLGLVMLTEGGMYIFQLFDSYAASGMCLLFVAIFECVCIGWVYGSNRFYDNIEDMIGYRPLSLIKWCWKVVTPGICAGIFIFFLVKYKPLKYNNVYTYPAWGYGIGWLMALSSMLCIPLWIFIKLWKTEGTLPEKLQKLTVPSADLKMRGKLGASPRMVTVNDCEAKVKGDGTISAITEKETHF
Chain of GABA transporter (Rattus norvegicus) (P48056 whole entry, looked up): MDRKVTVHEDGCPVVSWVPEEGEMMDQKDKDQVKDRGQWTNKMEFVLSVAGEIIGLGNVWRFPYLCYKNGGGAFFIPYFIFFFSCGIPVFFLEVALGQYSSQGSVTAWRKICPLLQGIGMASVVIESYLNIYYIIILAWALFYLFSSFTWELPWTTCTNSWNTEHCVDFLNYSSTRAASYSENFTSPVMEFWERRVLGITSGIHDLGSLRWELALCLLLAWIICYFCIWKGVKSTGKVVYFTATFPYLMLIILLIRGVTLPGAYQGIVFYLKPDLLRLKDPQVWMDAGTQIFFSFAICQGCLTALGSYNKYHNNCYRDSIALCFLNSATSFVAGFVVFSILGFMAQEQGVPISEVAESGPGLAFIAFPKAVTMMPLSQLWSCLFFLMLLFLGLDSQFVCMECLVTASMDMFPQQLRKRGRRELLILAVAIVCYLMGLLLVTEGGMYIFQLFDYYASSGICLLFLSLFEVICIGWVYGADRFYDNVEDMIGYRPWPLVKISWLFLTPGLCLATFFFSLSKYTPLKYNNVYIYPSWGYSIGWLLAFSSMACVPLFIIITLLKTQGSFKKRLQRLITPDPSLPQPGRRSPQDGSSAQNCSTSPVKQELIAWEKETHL

On to `NCCCC(=O)O`, for which the Binding affinity (spec bound mg-1) in [1] was 55.4. For the same compound, the Displacement in [2] and in [3] was 100% each time.

Regarding `CC(C)NCC(O)c1ccc(O)c(O)c1.NCC(CC(=O)O)c1ccc(Cl)cc1.O=C(O)[C@@H]1CCCC2NCCCC21` (stereo in doubt; form 4), the Conversion in [4] was found to be 2.63%.

`CC(C)NCC(O)c1ccc(O)c(O)c1.O=C(O)[C@@H]1CCCC2NCCCC21` (stereo in doubt; form 2): in assay [4], the Conversion stood at 0.86%.

With `CC(C)NCC(O)c1ccc(O)c(O)c1.NCC(CC(=O)O)c1ccc(Cl)cc1` (stereo not given), the Conversion in assay [4] is on record as 2.56%.

On to `O=C(O)[C@@H]1CCCC2NCCCC21` (stereo in doubt; form 2), for which the Displacement in [5] is less than 5%; in assay [2], less than 10%; in [3] it was less than 10%. The compound also displayed an inhibition in assay [6] of 15%. The Binding affinity (spec bound mg-1) in assay [7] was determined as 59.4; in assay [8], 32.

Turning to `O=C(O)[C@@H]1CCCC2NCCCC21` (stereo in doubt; 3) [listing 1 of 2 here], the results for the Duration of seizure in assay [9] and in assay [11] were 26.5 min and 9.5 min, respectively. Further, the Tonic-clonic seizure in assay [10] came to 0; in assay [12] it was 5; in [13], 5; in assay [14], 5; in assay [15], 0; in assay [16] it was 4. In assay [17], this compound showed a Tonic-clonic seizure of 5.

Take `CC(C)NCC(O)c1ccc(O)c(O)c1.O=C(O)[C@@H]1CCCC2NCCCC21` (stereo not given): in assay [18], the Binding affinity (spec bound mg-1) is 0.91.

The compound `CC(C)NCC(O)c1ccc(O)c(O)c1.O=C(O)[C@@H]1CCCC2NCCCC21` (stereo in doubt; form 5) registered a Conversion in assay [4] of 0.8%.

As to `O=C(O)[C@@H]1CCCC2NCCCC21` (stereo in doubt; form 1), the Displacement in [5] is less than 5%; in assay [2] it was less than 10%; in assay [3], less than 10%. The inhibition in assay [6] is less than 5%. The Binding affinity (spec bound mg-1) in assay [19] is 31.9; in assay [20] it was 55.3.

With `CC(C)NCC(O)c1ccc(O)c(O)c1.O=C(O)C1CCCC2NCCCC21` (stereo not given), the Conversion in assay [4] is 0.84%.

For the compound `O=C(O)[C@@H]1CCCC2NCCCC21` (stereo in doubt; 3) [listing 2 of 2 here], the Displacement in [5] is less than 5%; in assay [2] it was less than 10%; in assay [3], less than 10%. Besides, in assay [6], the inhibition was less than 5%. Also, the Binding affinity (spec bound mg-1) in [7] is 59.1; in assay [8], 28.8.

`CC(C)NCC(O)c1ccc(O)c(O)c1` (stereo not given) [ISOPROTERENOL]: in [4], the Conversion turned out to be 0.84%.

For `O=C(O)C1CCCC2NCCCC21` (trans isomer), the Duration of seizure in [9] was 11.7 min; in assay [11], 0.8 min. The Tonic-clonic seizure in assay [10] amounted to 0; in assay [21] it was 5; in assay [13], 5; in assay [14], 5; in [22], 0; in assay [23], 4. In assay [24], this compound registered a Tonic-clonic seizure of 1. The values for the Displacement in assay [5], in assay [2] and in assay [3] were less than 5%, 38% and 43%, respectively. Further, the inhibition in [6] was less than 5%. Also, the Binding affinity (spec bound mg-1) in assay [7] is 65.5; in assay [8], 35.

The compound `CN1C(=O)CN=C(c2ccccc2)c2cc(Cl)ccc21` registered a Binding affinity (spec bound mg-1) in assay [8] of 29.3.

`CC(C)NCC(O)c1ccc(O)c(O)c1.NCC(CC(=O)O)c1ccc(Cl)cc1.O=C(O)C1CCCC2NCCCC21` (stereo not given) displayed a Conversion in [4] of 2.65%.

Regarding `C=C(C)[C@@H]1[C@H]2OC(=O)[C@@H]1[C@]1(O)C[C@H]3O[C@]34C(=O)O[C@H]2[C@]14C`, the Displacement in assay [5] was 90%.

Regarding `CC(C)NCC(O)c1ccc(O)c(O)c1.NCC(CC(=O)O)c1ccc(Cl)cc1.O=C(O)[C@@H]1CCCC2NCCCC21` (stereo in doubt; form 3), the Conversion in assay [4] is given as 2.81%.

For the compound `NCC(CC(=O)O)c1ccc(Cl)cc1` (stereo not given) [BACLOFEN], the Conversion in assay [4] is on record as 0.2%. Further, the Displacement in assay [2] was 100%; in assay [3] it was 15%.

Compound `CC(C)NCC(O)c1ccc(O)c(O)c1.NCC(CC(=O)O)c1ccc(Cl)cc1.O=C(O)[C@@H]1CCCC2NCCCC21` (stereo in doubt; form 1) yielded a Conversion in [4] of 2.59%.
